The text below walks through data of PubChem BioAssay.

Structures are written as SMILES. Activity calls are given as the source filed them.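 Rule for the calls, unless noted: active = viability at or below 10% of carrier control in both of two separate runs; inconclusive = viability at or below 10% in only one of the two runs; inactive = the rest.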

By viability is commonly meant a read-out of living cells in per cent, often relative to untreated cells. One may read the inhibition as the drop in the measured response relative to a control, in per cent.

A short description of experiment [1]: reducers of endogenous Her2 protein level, primary screen, SKBR3 breast tumor cells, AlphaScreen, ATP viability (AID 461;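 active = Her2 level under about 52% in both replicate screens, with viability over 70% of control, limit read from the data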;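 for Her2 level: lower value means less Her2 protein in the cells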;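 for viability: percent of carrier control wells set as 100% viability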). As to conditions: 18-24 h, measured here: SKBR3 viability, ATP luminescence, at 10 µM. A general note: In Alpha technology, singlet oxygen from a donor bead excites a nearby acceptor bead.
Experiment [2] has as its target Receptor tyrosine-protein kinase erbB-2 (Homo sapiens) (UniProt P04626). The experiment is described as above. As to conditions: 18-24 h, at 10 µM, stronger effect = lower value.
A short description of experiment [3]: SK-BR-3 cell growth inhibitors, pilot screen, 24 h, human (AID 572).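 Note: compound exposure lasted between 18 and 24 h rather than exactly 24 h; 100% = carrier-treated control wells.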 As to conditions: SK-BR-3 viability, CellTiter-Glo luminescence, at 10 µM, stronger effect = lower value. For orientation: In ATP-based viability assays light output follows the ATP content of the culture.
Experiment [4] in a line: HUVEC growth inhibition – cell-based, human, primary screen (AID 575;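 active = viability at or below 30% in both replicate assays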;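 note: 100% = median of untreated cell wells with 0.1% DMSO on each plate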). To be noted: HUVEC proliferation, CellTiter-Glo luminescence, 72 h; at 10 µM; stronger effect = lower value. In short, it runs like this:
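system = HUVEC primary cells | amount = 1250 cells/well | buffer or medium = supplemented EBM, 2% fetal bovine serum | dosing = single-point 10 µM, DMSO 0.1% final | times = 72 h compound incubation | detection = CTG luminescence | read-out = % viability relative to median vehicle-well signal on each plate | control set = vehicle and MePR control wells | format = collagen-coated 384-well format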

Experiment [5] can be described thus: growth inhibitors of H69AR lung tumor, primary screen, human, duplicate replicates (AID 580;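 active = viability at or under a set limit in both replicates, limit being median viability minus 3 SD, cut at about 48% in these data, passing the limit was not always enough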;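 note: 100% = mean luminescence of untreated wells and 0% = no signal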). To be noted: H69AR lung tumor cells viability, ATP luminescence, 72 h; at 10 µM; stronger effect = lower value.
Experiment [6] can be described thus: reversal of MRP1-mediated doxorubicin resistance, pilot screen, H69AR cells, doxorubicin co-treatment (AID 601;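 active = viability loss from added drug above about 55%, and viability with drug at most 40%, in both replicates, limit read from the data, passing the limit was not always enough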). To be noted: CellTiter-Glo, 72 h, at 10 µM; for differential viability (reversal): stronger effect = higher value.
A short description of experiment [7]: 384-well plate pilot, post-Golgi transport modulator project, inhibition of yeast transport mutant growth (AID 636; in the data active = inhibition above about 31%). As to conditions: absorbance 615 nm, about 18 h, stronger effect = higher value.
The nature of experiment [8]: growth suppression of yeast trafficking mutant, preliminary HTS, modulators of trafficking downstream of Golgi apparatus project, 1536-format plate, OD 615 nm (AID 637; in the data active = inhibition above about 30%). As to conditions: yeast transport mutant growth, absorbance 615 nm, 18 h; stronger effect = higher value.
The mark [9] stands for this setting: H69AR cells + 2 uM doxorubicin, measured here: viability with 2 uM doxorubicin, stronger effect = lower value.
Where [10] appears, read: H69AR cells, compound alone cytotoxicity.

Chain of Receptor tyrosine-protein kinase erbB-2 (Homo sapiens) (P04626 whole entry, looked up): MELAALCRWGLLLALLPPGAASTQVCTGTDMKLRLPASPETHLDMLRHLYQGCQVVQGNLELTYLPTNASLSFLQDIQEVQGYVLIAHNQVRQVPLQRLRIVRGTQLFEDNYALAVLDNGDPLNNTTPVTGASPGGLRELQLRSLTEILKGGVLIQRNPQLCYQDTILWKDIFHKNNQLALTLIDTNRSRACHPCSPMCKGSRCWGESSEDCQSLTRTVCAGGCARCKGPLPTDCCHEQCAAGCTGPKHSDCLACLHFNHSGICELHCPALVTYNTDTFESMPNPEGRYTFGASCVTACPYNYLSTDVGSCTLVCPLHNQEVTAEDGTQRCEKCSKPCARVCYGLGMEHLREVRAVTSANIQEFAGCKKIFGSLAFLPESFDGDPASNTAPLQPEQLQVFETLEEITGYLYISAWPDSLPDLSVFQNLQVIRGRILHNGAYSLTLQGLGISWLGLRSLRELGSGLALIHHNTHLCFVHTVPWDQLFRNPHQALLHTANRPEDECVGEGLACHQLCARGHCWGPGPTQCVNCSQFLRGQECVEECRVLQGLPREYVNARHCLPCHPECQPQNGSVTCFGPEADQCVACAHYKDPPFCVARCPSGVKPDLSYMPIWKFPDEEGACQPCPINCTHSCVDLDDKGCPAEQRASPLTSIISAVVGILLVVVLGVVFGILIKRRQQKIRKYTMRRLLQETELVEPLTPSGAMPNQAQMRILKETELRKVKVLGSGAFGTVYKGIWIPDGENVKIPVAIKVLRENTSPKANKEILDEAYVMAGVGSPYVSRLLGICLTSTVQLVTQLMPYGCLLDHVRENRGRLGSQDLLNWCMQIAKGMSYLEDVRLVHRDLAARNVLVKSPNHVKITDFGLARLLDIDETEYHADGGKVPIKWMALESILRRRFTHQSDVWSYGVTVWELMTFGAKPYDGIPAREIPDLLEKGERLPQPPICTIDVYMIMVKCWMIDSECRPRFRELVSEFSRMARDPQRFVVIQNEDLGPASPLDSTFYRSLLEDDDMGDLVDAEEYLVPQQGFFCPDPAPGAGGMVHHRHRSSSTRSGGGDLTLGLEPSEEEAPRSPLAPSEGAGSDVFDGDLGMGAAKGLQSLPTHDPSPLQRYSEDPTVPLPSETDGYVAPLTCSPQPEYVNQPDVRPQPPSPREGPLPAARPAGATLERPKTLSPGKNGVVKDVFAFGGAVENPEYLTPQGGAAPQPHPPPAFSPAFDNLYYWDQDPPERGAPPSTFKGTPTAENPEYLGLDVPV

Turning to `C[N+]1=C2CCCCCN2C(O)(c2ccccc2)C1` (stereo not given), the viability in experiment [1] was 97%; in experiment [3], 97% (inactive); in experiment [4] it was 101% (inactive); in experiment [5], 96.3% (inactive); in experiment [6] (setting [9]), 97.6%; in experiment [6] (setting [10]) it was 96.3%. In addition, the Her2 level in experiment [2] is 85% (inactive). Besides, the differential viability (reversal) in experiment [6] (H69AR cells + 2 uM doxorubicin) is -1.28% (inactive). In addition, the inhibition was -0.79% (inactive) in experiment [7] and 1.29% (inactive) in experiment [8].
For the compound `CCOc1cc(C(=O)N2CCN(c3ccccc3)CC2)cc(OCC)c1OCC`, the viability was 98.5% in experiment [1]; 98.5% (inactive) in experiment [3]; 90.1% (inactive) in experiment [4]; 97.2% (inactive) in experiment [5]; 94% in experiment [6] (setting [9]); 97.2% in experiment [6] (setting [10]). For the same compound, the Her2 level in experiment [2] is 97% (inactive). Also, in experiment [6] (H69AR cells + 2 uM doxorubicin), the differential viability (reversal) was 3.12% (inactive). For the same compound, the values for the inhibition in experiment [7] and in experiment [8] were -4.93% (inactive) and -5.32% (inactive), respectively.
As to `Cc1nnc(SCc2cc(=O)[nH]c(N3CCCCC3)n2)s1`, the viability was 94% in experiment [1]; 94% (inactive) in experiment [3]; 107% (inactive) in experiment [4]; 94.1% (inactive) in experiment [5]; 91.9% in experiment [6] (setting [9]); 94.1% in experiment [6] (setting [10]). For the same compound, in experiment [2], the Her2 level was 86.5% (inactive). Besides, the differential viability (reversal) in experiment [6] (H69AR cells + 2 uM doxorubicin) is 2.25% (inactive). Also, the results for the inhibition in experiment [7] and in experiment [8] were -7.3% (inactive) and -2.86% (inactive), respectively.
In the case of `Cc1c(NC(=O)C2(c3ccccc3)CCOCC2)c(=O)n(-c2ccccc2)n1C`, the viability is 92.5% in experiment [1]; 92.5% (inactive) in experiment [3]; 113% (inactive) in experiment [4]; 93.6% (inactive) in experiment [5]; 97.3% in experiment [6] (setting [9]); 93.6% in experiment [6] (setting [10]). Also, in experiment [2], the Her2 level is 92% (inactive). Also, the differential viability (reversal) in experiment [6] (H69AR cells + 2 uM doxorubicin) was -3.73% (inactive). For the same compound, the inhibition in experiment [7] is -3.07% (inactive); in experiment [8], -4.76% (inactive).
As to `CCCCOc1ccc(-c2nnn(CC(=O)NCc3ccco3)n2)cc1`, the viability in experiment [1] is 82.5%; in experiment [3] it was 82.5% (inactive); in experiment [4], 57.3% (inactive); in experiment [5] it was 23.9% (active); in experiment [6] (setting [9]), 54.3%; in experiment [6] (setting [10]) it was 23.9%. Moreover, the Her2 level in experiment [2] is 81% (inactive). Moreover, the differential viability (reversal) in experiment [6] (H69AR cells + 2 uM doxorubicin) is -30.3% (inactive). Moreover, the figures for the inhibition in experiment [7] and in experiment [8] were -1.18% (inactive) and 4.1% (inactive), respectively.
Turning to `CCCn1c(=N)n(CC(=O)c2cccs2)c2ccccc21`, the viability in experiment [1] is 92%; in experiment [3], 92% (inactive); in experiment [4], 93.2% (inactive); in experiment [5], 91% (inactive); in experiment [6] (setting [9]) it was 92.3%; in experiment [6] (setting [10]), 91%. Further, the Her2 level in experiment [2] was 106% (inactive). In experiment [6] (H69AR cells + 2 uM doxorubicin), the differential viability (reversal) is -1.29% (inactive). Besides, the values for the inhibition in experiment [7] and in experiment [8] were -7.33% (inactive) and -4.19% (inactive), respectively.
Turning to `CCCC(=O)OCCn1c(Br)nc2c1c(=O)[nH]c(=O)n2C`, the viability in experiment [1] is 98.5%; in experiment [3], 98.5% (inactive); in experiment [4], 89.4% (inactive); in experiment [5], 93.5% (inactive); in experiment [6] (setting [9]), 88.2%; in experiment [6] (setting [10]), 93.5%. Also, the Her2 level in experiment [2] is 86.5% (inactive). Also, the differential viability (reversal) in experiment [6] (H69AR cells + 2 uM doxorubicin) is 5.21% (inactive). The inhibition in experiment [7] is -1.47% (inactive); in experiment [8], 1.45% (inactive).
Take `O=S(=O)(c1cc(Cl)ccc1Br)N1CCOCC1`: the viability in experiment [1] is 95.5%; in experiment [3], 95.5% (inactive); in experiment [4], 103% (inactive); in experiment [5], 91% (inactive); in experiment [6] (setting [9]) it was 90.4%; in experiment [6] (setting [10]), 91%. In experiment [2], the Her2 level is 108% (inactive). In experiment [6] (H69AR cells + 2 uM doxorubicin), the differential viability (reversal) was 0.56% (inactive). In addition, the inhibition in experiment [7] was -2.99% (inactive); in experiment [8] it was -0.17% (inactive).
For the compound `CCc1ccc2nc(NC(=O)CSCc3c(C)noc3C)sc2c1`, the viability in experiment [1] is 88.5%; in experiment [3] it was 88.5% (inactive); in experiment [4], 52.5% (inactive); in experiment [5] it was 87.2% (inactive); in experiment [6] (setting [9]), 97.6%; in experiment [6] (setting [10]), 87.2%. Moreover, in experiment [2], the Her2 level was 110% (inactive). Further, the differential viability (reversal) in experiment [6] (H69AR cells + 2 uM doxorubicin) was -10.5% (inactive). Besides, the inhibition is -0.67% (inactive) in experiment [7] and -7.54% (inactive) in experiment [8].
As for `Cc1ccc(Cc2c(C)nc3c(C(=O)O)cnn3c2C)cc1`, the viability was 93.5% in experiment [1]; 93.5% (inactive) in experiment [3]; 85.5% (inactive) in experiment [4]; 91.9% (inactive) in experiment [5]; 102% in experiment [6] (setting [9]); 91.9% in experiment [6] (setting [10]). Further, in experiment [2], the Her2 level is 114% (inactive). Besides, the differential viability (reversal) in experiment [6] (H69AR cells + 2 uM doxorubicin) was -10.4% (inactive). Besides, the values for the inhibition in experiment [7] and in experiment [8] were -4.34% (inactive) and -5.17% (inactive), respectively.
Take `O=C(O)c1ccc(COc2c(F)c(F)cc(F)c2F)cc1`: the viability in experiment [1] was 114%; in experiment [3], 114% (inactive); in experiment [4], 101% (inactive); in experiment [5], 103% (inactive); in experiment [6] (setting [9]), 102%; in experiment [6] (setting [10]), 103%. Also, in experiment [2], the Her2 level was 93.5% (inactive). In addition, the differential viability (reversal) in experiment [6] (H69AR cells + 2 uM doxorubicin) was 0.99% (inactive). Besides, the values for the inhibition in experiment [7] and in experiment [8] were -5.73% (inactive) and -0.79% (inactive), respectively.
For the compound `CC(C)(C)C1CCc2[nH]nc(C(=O)O)c2C1` (stereo not given), the viability in experiment [1] is 104%; in experiment [3], 104% (inactive); in experiment [4], 92.3% (inactive); in experiment [5], 98% (inactive); in experiment [6] (setting [9]), 95%; in experiment [6] (setting [10]) it was 98%. In addition, the Her2 level in experiment [2] is 86.5% (inactive). For the same compound, the differential viability (reversal) in experiment [6] (H69AR cells + 2 uM doxorubicin) was 3% (inactive). The inhibition in experiment [7] is -2.43% (inactive); in experiment [8], 1.11% (inactive).
For `Cc1cccc(Nc2nc3c(c(=O)n(C)c(=O)n3C)n2Cc2ccccc2)c1`, the viability in experiment [1] is 122%; in experiment [3], 122% (inactive); in experiment [4], 93.2% (inactive); in experiment [5], 96.6% (inactive); in experiment [6] (setting [9]), 97.5%; in experiment [6] (setting [10]), 96.6%. Further, in experiment [2], the Her2 level is 87% (inactive). Also, in experiment [6] (H69AR cells + 2 uM doxorubicin), the differential viability (reversal) was -0.855% (inactive). Moreover, the inhibition in experiment [7] was -4.32% (inactive); in experiment [8], 2.86% (inactive).
`COc1ccc(OCCC(=O)NCc2ccccc2)cc1`: the viability in experiment [1] was 103%; in experiment [3] it was 103% (inactive); in experiment [4] it was 95.7% (inactive); in experiment [5] it was 103% (inactive); in experiment [6] (setting [9]) it was 83.3%; in experiment [6] (setting [10]), 103%. Also, in experiment [2], the Her2 level was 105% (inactive). The differential viability (reversal) in experiment [6] (H69AR cells + 2 uM doxorubicin) was 19.8% (inactive). Moreover, the inhibition in experiment [7] was -3.2% (inactive); in experiment [8], 2.9% (inactive).
